Laboratory results taken from article PMC4324418 (ACS Chemical Neuroscience, 2014).
Marks after values point to notes of the source that are not given here.

Legend:
[1] = rat (data not shown)
wild-type mice [2] = experiment: MK-801-induced locomotor and nonlocomotor open field behaviors; format: in vivo, mouse
Procedure, shortened: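 After 90 min open-field habituation, mice received vehicle (10% Tween 80 IP) or test compound (3–30 mg/kg IP). Saline or MK-801 (0.3 mg/kg IP) followed 30 min later. Over the next 120 min, ambulatory episodes, vertical counts, stereotypic counts and resting time were scored. Groups were 7–13 mice; ANOVA with Bonferroni tests.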

[3] = Amphetamine-induced hyperlocomotion in M4 KO mice; format: in vivo, mouse; details: mouse, brain, ip, 10 mg/kg, 10 mg/kg IP
M4 KO mice [4] = experiment: Amphetamine-induced hyperlocomotion in M4 KO mice; format: in vivo, mouse
wild-type mice [5] = experiment: Contextual fear conditioning, four-shock, MK-801-induced deficit; format: in vivo, mouse
Procedure, shortened: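 Subjects were wild-type and M4 KO mice, 8–11 weeks old, handled for 3 days and saline-injected 1 day before conditioning. Vehicle (10% Tween 80 in water, IP) or test compound (3–10 mg/kg IP) was given 30 min before saline or MK-801 (0.1–0.3 mg/kg IP). Mice entered the chamber 30 min later for a four-shock conditioning trial. Percent freezing was scored 24 h later, drug-free.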

in vivo = details: male, Sprague-Dawley, rat, po, 3 mg/kg, Tmax,p
[6] = molecular target: T1, human adenosine transporter (Homo sapiens, UniProt Q99808); experiment: [3H]adenosine uptake functional assay; format: cell-based
T1 sequence (Q99808 1-456): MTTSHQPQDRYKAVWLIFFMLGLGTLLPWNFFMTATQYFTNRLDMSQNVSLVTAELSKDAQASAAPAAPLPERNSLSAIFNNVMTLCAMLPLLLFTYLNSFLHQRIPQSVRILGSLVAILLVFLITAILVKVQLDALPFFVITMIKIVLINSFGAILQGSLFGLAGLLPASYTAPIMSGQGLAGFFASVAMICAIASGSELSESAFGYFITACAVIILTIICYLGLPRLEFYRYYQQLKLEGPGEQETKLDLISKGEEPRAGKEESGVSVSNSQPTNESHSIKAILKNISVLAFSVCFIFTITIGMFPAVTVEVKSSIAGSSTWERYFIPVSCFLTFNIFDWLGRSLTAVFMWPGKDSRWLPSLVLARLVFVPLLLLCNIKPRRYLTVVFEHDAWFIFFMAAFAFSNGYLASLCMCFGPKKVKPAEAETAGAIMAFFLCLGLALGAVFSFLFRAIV

wild-type mice [7] = experiment: Modified Irwin neurological test battery; format: in vivo, mouse; details: 10–30 mg/kg
[8] = Mouse brain homogenate binding; format: in vitro ADME
wild-type mice [9] = experiment: Touchscreen pairwise visual discrimination task, wild-type mice; format: in vivo, mouse
Procedure, shortened: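 Mice aged 8–11 weeks were held at ~85% free-feeding weight, with water freely available. They were trained on touchscreen nosepoke discrimination (60 trials or 60 min) to ≥85% accuracy on 3 consecutive days. Next day: vehicle (10% Tween 80 IP) or test compound (3–30 mg/kg IP) 60 min pre-test, then saline or MK-801 (0.1–0.3 mg/kg IP) 30 min later. Mice were retested drug-free 24 h later. Analysis: ANOVA with Bonferroni tests.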

human M5 receptor = experiment: Calcium mobilization, selectivity; format: cell-based
Procedure, shortened: (§1)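 Cells were seeded at 15000/well in DMEM with 10% dialyzed FBS, 20 mM HEPES and 1 mM pyruvate, then cultured overnight at 37 °C/5% CO2. M2 and M4 lines were cotransfected with Gqi5. Cells were loaded with 1 μM Fluo-4AM (HBSS, 20 mM HEPES, 2.5 mM probenecid, pH 7.4) for 50 min at 37 °C. ACh was added 140 s after test compound. Calcium signal was expressed as % of the 10 μM ACh maximum.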

M4 KO mice [10] = experiment: MK-801-induced hyperlocomotion in M4 KO mice; format: in vivo, mouse
Procedure, shortened: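 Wild-type and M4 KO mice were habituated 90 min in a photobeam open field. They then received vehicle (10% Tween 80 IP), followed 30 min later by saline or MK-801 IP, and activity was recorded for 120 min. Distance traveled was binned per 5 min. Totals covered t = 120 to 240 min and were analyzed by ANOVA with Bonferroni post hoc tests.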

[11] = Amphetamine-induced hyperlocomotion in rats; format: in vivo; details: Sprague-Dawley, rat, brain, po
rats = experiment: Amphetamine-induced hyperlocomotion in rats; format: in vivo; details: rat, amphetamine 0.75 mg/kg SC
human M1 receptor = experiment: Calcium mobilization, selectivity; format: cell-based
Procedure, shortened: as §1

[12] = tested on: 57 GPCRs, ion channels, and transporters; experiment: Ricerca lead profiling screen, radioligand binding panel; details: 10 μM
[13] = VU0467154 3.0 mg/kg IP + MK-801 0.30 mg/kg IP
[14] = VU0467154 3.0 mg/kg IP + vehicle
[15] = VU0467154 5.6 mg/kg IP + MK-801 0.30 mg/kg IP
[16] = VU0467154 5.6 mg/kg IP + vehicle
[17] = VU0467154 10.0 mg/kg IP + MK-801 0.30 mg/kg IP
[18] = VU0467154 10.0 mg/kg IP + vehicle
[19] = VU0467154 30.0 mg/kg IP + vehicle

Cc1nnc2sc(C(=O)NCc3ccc(S(=O)(=O)C(F)(F)F)cc3)c(N)c2c1C [VU0467154, 5-amino-3,4-dimethyl-N-(4-((trifluoromethyl)sulfonyl)benzyl)thieno[2,3-c]pyridazine-6-carboxamide]
biliary and urinary excretion of the parent compound [1]: Negligible
reversal of MK-801-induced increases in ambulatory episodes and vertical counts (wild-type mice [2]): potently reversed
reversal of MK-801-mediated increase in stereotypic counts and decreases in resting time (wild-type mice [2]): appeared to be less potent
concentration at 2.5 h ([3]; mean Cbrain, at 2.5 h postadministration): 217 nM
concentration at 2.5 h ([3]; mean Cbrain,u, 2.5 h, in vitro mouse fubrain 0.014): 3 nM
effect on amphetamine-induced hyperlocomotion (M4 KO mice [4]): had no effect on the time course of amphetamine-induced hyperlocomotion
mean reversal of AHL (M4 KO mice [4]; 10 mg/kg IP, amphetamine […] SC): –6.6%
effect on contextual fear conditioning (wild-type mice [5]; VU0467154 alone, four-shock): had no effect on contextual fear conditioning
reversal of MK-801-induced deficits in the acquisition of contextual fear conditioning (wild-type mice [5]; pretreatment 3–10 mg/kg): dose-dependently reversed
Tmax (in vivo): ~3 h
IC50 [6]: 240 nM
autonomic and somatosensory side effects (wild-type mice [7]): did not exhibit autonomic and somatosensory side effects
fraction unbound [8]: 0.014
animals that did not complete all 60 trials in the 60 min session (wild-type mice [9]; 3 mg/kg VU0467154 in combination with 0.3 mg/kg MK-801): 14%
animals that did not complete all 60 trials in the 60 min session (wild-type mice [9]; 10 mg/kg VU0467154 alone): 25%
animals that did not complete all 60 trials in the 60 min session (wild-type mice [9]; 30 mg/kg VU0467154 alone): 33%
correct reward collection latency (wild-type mice [9]; [13]): 3.34 ± 2.06 s
correct touch latency (wild-type mice [9]; [13]): 18.14 ± 14.17 s
time to complete 60 trials (wild-type mice [9]; [13]): 1239 ± 397.7 ^d s
correct reward collection latency (wild-type mice [9]; [14]): 1.13 ± 0.07 s
correct touch latency (wild-type mice [9]; [14]): 2.01 ± 0.16 s
time to complete 60 trials (wild-type mice [9]; [14]): 1061 ± 130.2 s
correct reward collection latency (wild-type mice [9]; [15]): 1.23 ± 0.08 s
correct touch latency (wild-type mice [9]; [15]): 4.10 ± 0.63 s
time to complete 60 trials (wild-type mice [9]; [15]): 856 ± 58.4 s
correct reward collection latency (wild-type mice [9]; [16]): 2.09 ± 0.50 s
correct touch latency (wild-type mice [9]; [16]): 2.24 ± 0.36 s
time to complete 60 trials (wild-type mice [9]; [16]): 1256 ± 211.5 s
correct reward collection latency (wild-type mice [9]; [17]): 1.33 ± 0.08 s
correct touch latency (wild-type mice [9]; [17]): 6.39 ± 1.11 s
time to complete 60 trials (wild-type mice [9]; [17]): 1017 ± 89.1 s
correct reward collection latency (wild-type mice [9]; [18]): 9.24 ± 6.71 s
correct touch latency (wild-type mice [9]; [18]): 18.58 ± 8.50 s
time to complete 60 trials (wild-type mice [9]; [18]): 2171 ± 424.8 ^b s
correct reward collection latency (wild-type mice [9]; [19]): 2.82 ± 0.71 s
correct touch latency (wild-type mice [9]; [19]): 20.89 ± 4.17 s
time to complete 60 trials (wild-type mice [9]; [19]): 2557 ± 397.1 ^c s
potentiation of ACh response (calcium response) (human M5 receptor): lack of a calcium response
effect on MK-801-induced hyperlocomotion (M4 KO mice [10]): had no effect on the time course of MK-801-induced hyperlocomotion
concentration at 1.5 h ([11]; 3 mg/kg, mean Cbrain, PO 3 mg/kg, at 1.5 h postadministration): 750 nM
concentration at 1.5 h ([11]; 3 mg/kg, mean Cbrain,u, PO 3 mg/kg, 1.5 h, in vitro rat fubrain 0.067): 50 nM
concentration at 1.5 h ([11]; 10 mg/kg, mean Cbrain, PO 10 mg/kg, at 1.5 h postadministration): 1100 nM
concentration at 1.5 h ([11]; 10 mg/kg, mean Cbrain,u, PO 10 mg/kg, 1.5 h, in vitro rat fubrain 0.067): 74 nM
concentration at 1.5 h ([11]; 30 mg/kg, mean Cbrain,u, PO 30 mg/kg, 1.5 h, in vitro rat fubrain 0.067): 94 nM
concentration at 1.5 h ([11]; 56.6 mg/kg, mean Cbrain,u, PO 56.6 mg/kg, 1.5 h, in vitro rat fubrain 0.067): 94 nM
mean reversal of AHL (rats; PO 1 mg/kg): 21%
mean reversal of AHL (rats; PO 3 mg/kg): 33%
mean reversal of AHL (rats; PO 10 mg/kg): 46%
mean reversal of AHL (rats; PO 30 mg/kg): 53%
mean reversal of AHL (rats; PO 56.6 mg/kg): 42%
potentiation of ACh response (calcium response) (human M1 receptor): lack of a calcium response
displacement of the radioligand ([12]; all targets included in this panel): ≤ 30%
displacement of the radioligand ([12]; majority of targets): ≤ 20%
